The subject of one experiment is Escherichia coli. Kind of experiment: Antibacterial activity against Escherichia coli after 18 hrs by MTT assay. The format is functional. Particulars: in the assay text read “by broth dilution assay” for “by MTT assay”. The method in brief:
(§1)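 Conventional broth dilution assay against a panel of nine bacterial strains including E. coli and S. albus; V. parahemolyticus also used as pathogenic test organism.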

For a further experiment, the system named is Staphylococcus. In words: Antibacterial activity against Staphylococcus albus after 18 hrs by MTT assay. Particulars: in the assay text read “by broth dilution assay” for “by MTT assay”. Type of experiment: functional. The method in brief: as §1
A general note: Formazan colour is commonly taken as a measure of viable cells.

The next experiment deals with Vibrio parahaemolyticus. Kind of experiment: Antibacterial activity against Vibrio parahaemolyticus after 18 hrs by MTT assay. The format is functional. Particulars: in the assay text read “by broth dilution assay” for “by MTT assay”. The method in brief: as §1
Another experiment deals with PC-3. In words: Cytotoxicity against human PC3 cells after 6 days by MTT assay. Type of experiment: functional, cell-based. The following applies: PC-3, 144 h.
A further experiment deals with HepG2. Kind of experiment: Cytotoxicity against human HepG2 cells after 6 days by MTT assay. The format is functional, cell-based. Particulars: HepG2, 144 h.
In another experiment the test system is HCT-116. Kind of experiment: Cytotoxicity against human HCT116 cells after 6 days by MTT assay. Type of experiment: functional, cell-based. Particulars: HCT-116, 144 h.
Experiment [1] can be described thus: Cytotoxicity against human MCF7/ADR cells after 6 days by MTT assay. The format is functional, cell-based. The following applies: NCI/ADR-RES, 144 h.
Experiment [2] is described as follows: Cytotoxicity against human Hep3B cells after 6 days by MTT assay. The format is functional, cell-based, Hep 3B2. The following applies: 144 h.
In experiment [3] the test system is Porcine reproductive and respiratory syndrome virus. Kind of experiment: Antiviral activity against Porcine reproductive and respiratory syndrome virus infected in CRL11171 cells assessed as inhibition of viral replication by RT-PCR analysis. Type of experiment: functional, cell-based.

≈ marks a conversion by molar mass, not a printed value.

As for `COc1cc(O)c2c(c1)C(=O)c1cc(C)c(O)cc1C2=O` [MACROSPORIN], the MIC (commonly the lowest concentration found to suppress growth) came to 2.3 µM (≈ 0.654 µg/mL) in the experiment on Escherichia coli, 15 µM (≈ 4.26 µg/mL) in the experiment with Staphylococcus and 5 µM (≈ 1.42 µg/mL) in the experiment with Vibrio parahaemolyticus.
`COc1cc(O)c2c(c1)C(=O)c1cc(C)c(O)c(-c3c(OC)cc4c(c3O)C(=O)C3=C(C4=O)[C@@H](O)[C@](C)(O)[C@H](O)C3)c1C2=O` [ALTERPORRIOL P]: the IC50 (commonly the concentration needed to halve the response being measured) came out at 6.4 µM in the experiment on PC-3; 20 µM in the experiment on HepG2; 8.6 µM with HCT-116; 23 µM in [1]; 21 µM in [2].
Regarding `COc1cccc2c1C(=O)c1c(O)c3c(c(O)c1C2=O)C[C@@](O)(C(=O)CO)C[C@@H]3O[C@H]1C[C@H](N)[C@@H](O)[C@H](C)O1` [EPIRUBICIN], the IC50 came out at 0.46 µM in the experiment with PC-3; 1.65 µM with HepG2; 0.82 µM with HCT-116; 1.65 µM in experiment [1]; 0.96 µM in experiment [2].
In the case of `COc1cc(O)c2c(c1)C(=O)c1cc(C)c(O)c(-c3c(OC)cc4c(c3O)C(=O)c3cc(O)c(C)cc3C4=O)c1C2=O` [ALTERPORRIOL Q], the IC50 in experiment [3] turned out to be 22 µM.
On to `COc1cc(O)c2c(c1)[C@H](O)[C@@H]1[C@@H](C2=O)[C@H](O)[C@@H](O)[C@@](C)(O)[C@@H]1O` [AMPELANOL], for which the IC50 (in the experiment on PC-3; in the experiment with HepG2; in the experiment on HCT-116; in [1]; in [2]) was over 100 µM throughout.
Regarding `COc1cc(O)c2c(c1)[C@H](O)[C@H]1C[C@](C)(O)[C@H](O)C[C@@H]1C2=O` [TETRAHYDROALTERSOLANOL B], the IC50 (in the experiment on PC-3; with HepG2; in the experiment on HCT-116; in experiment [1]; in experiment [2]) was over 100 µM each time.
Consider `COc1cc(O)c2c(c1)C(=O)C1=C(C[C@@H](O)[C@@](C)(O)C1)C2=O` [ALTERSOLANOL B], for which the IC50 (with PC-3; in the experiment on HepG2; with HCT-116; in experiment [1]; in [2]) was over 100 µM throughout.
On to `COc1cc(O)c2c(c1)C(=O)c1cc(C)c(O)c(-c3c(OC)cc4c(c3O)C(=O)C3=C(C4=O)[C@@H](O)[C@](C)(O)[C@H](O)[C@H]3O)c1C2=O` [ALTERPORRIOL C], for which the IC50 in the experiment on PC-3 turned out to be 27 µM; in the experiment with HepG2, 53 µM; with HCT-116 it was 24 µM; in experiment [1], 98 µM; in [2], 51 µM; in experiment [3], 39 µM. The MIC in the experiment with Escherichia coli was 2.5 µM (≈ 1.55 µg/mL); against Staphylococcus, over 20 µM; in the experiment on Vibrio parahaemolyticus, 2.5 µM (≈ 1.55 µg/mL).
On to `COc1cc(O)c2c(c1)[C@H](O)[C@@H]1C[C@](C)(O)[C@H](O)C[C@H]1C2=O` (relative stereo), for which the IC50 (in the experiment on PC-3; in the experiment with HepG2; in the experiment with HCT-116; in [1]; in experiment [2]) was over 100 µM in each case.
For the compound `COc1cc(O)c2c(c1)[C@H](O)[C@@H]1C(=C[C@@H](O)[C@@](C)(O)[C@@H]1O)C2=O` (relative stereo), the IC50 (in the experiment with PC-3; with HepG2; with HCT-116; in [1]; in experiment [2]) was over 100 µM throughout.
Consider `O=C(O)c1cn(C2CC2)c2cc(N3CCNCC3)c(F)cc2c1=O` [CIPROFLOXACIN], for which the figures for the MIC with Escherichia coli, against Staphylococcus and in the experiment with Vibrio parahaemolyticus were 0.62 µM (≈ 0.205 µg/mL), 0.31 µM (≈ 0.103 µg/mL) and 0.16 µM (≈ 0.053 µg/mL), respectively.
In the case of `COc1cc(O)c2c(c1)[C@H](O)[C@@H]1[C@H](C[C@@H](O)[C@@](C)(O)[C@@H]1O)C2=O` [ALTERSOLANOL L], the IC50 (with PC-3; in the experiment with HepG2; in the experiment with HCT-116; in experiment [1]; in experiment [2]) was over 100 µM in each case.
With `COc1cc(O)c2c(c1)[C@H](O)[C@H]1C[C@](C)(O)[C@@H](O)C[C@@H]1C2=O` (relative stereo) [TETRAHYDROALTERSOLANOL E], the IC50 (with PC-3; with HepG2; in the experiment with HCT-116; in [1]; in experiment [2]) was over 100 µM each time.
Consider `COc1cc(O)c2c(c1)[C@H](O)[C@H]1C[C@](C)(O)[C@H](OC(C)=O)C[C@@H]1C2=O`, for which the IC50 (in the experiment with PC-3; in the experiment on HepG2; in the experiment on HCT-116; in [1]; in [2]) was over 100 µM in each case.
`COc1cc(O)c2c(c1)[C@@H](O)[C@H]1C[C@](C)(O)[C@H](O)C[C@@H]1C2=O` (relative stereo) [TETRAHYDROALTERSOLANOL C]: the IC50 with PC-3 was over 100 µM; in the experiment with HepG2 it was over 100 µM; in the experiment on HCT-116 it was over 100 µM; in experiment [1], over 100 µM; in experiment [2] it was over 100 µM; in experiment [3] it was 65 µM.
On to `COc1cc(O)c2c(c1)C(=O)C1=C(C[C@@H](O)[C@@](C)(O)[C@@H]1O)C2=O` [ALTERSOLANOL C], for which the IC50 in the experiment with PC-3 was found to be 7.6 µM; in the experiment with HepG2, 8.9 µM; with HCT-116, 2.2 µM; in experiment [1], 3.2 µM; in experiment [2] it was 8.2 µM. Besides, the MIC against Escherichia coli turned out to be 0.62 µM (≈ 0.199 µg/mL); in the experiment on Staphylococcus, 12 µM (≈ 3.84 µg/mL); in the experiment with Vibrio parahaemolyticus, 1.25 µM (≈ 0.4 µg/mL).
